This is a sample that favours compounds with a hit; in the whole collection about 2.1% have one here.
SUMO Mot1 rescue = yeast Mot1-301 growth rescue at high temperature, primary screen, SUMOylation pathway inhibitor project, S. cerevisiae, ATP luminescence, 38.5C; AID 2716, 2010; 320,000 tested, 1% active; growth rescue, % at 18.8 µM; S. cerevisiae Mot1-301 growth rescue; percent above DMSO median, 100 means doubled;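 active = every valid replicate shows activation above 250% relative to neutral control wells; inactive = the rest, any valid replicate at or below 250%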
ASAP1 inh = inhibitors of human ASAP1 ArfGAP activity, primary screen, biochemical, fluorescence polarization; 360,000 tested, 0.19% active; AID 624377, 2012; ASAP1-stimulated ARF1 GTP hydrolysis, GDP FP detection; inhibition, % at 16.5 µM; in the data active = inhibition above about 25%
Target sequence (Q9ULH1 325-724 limits assumed): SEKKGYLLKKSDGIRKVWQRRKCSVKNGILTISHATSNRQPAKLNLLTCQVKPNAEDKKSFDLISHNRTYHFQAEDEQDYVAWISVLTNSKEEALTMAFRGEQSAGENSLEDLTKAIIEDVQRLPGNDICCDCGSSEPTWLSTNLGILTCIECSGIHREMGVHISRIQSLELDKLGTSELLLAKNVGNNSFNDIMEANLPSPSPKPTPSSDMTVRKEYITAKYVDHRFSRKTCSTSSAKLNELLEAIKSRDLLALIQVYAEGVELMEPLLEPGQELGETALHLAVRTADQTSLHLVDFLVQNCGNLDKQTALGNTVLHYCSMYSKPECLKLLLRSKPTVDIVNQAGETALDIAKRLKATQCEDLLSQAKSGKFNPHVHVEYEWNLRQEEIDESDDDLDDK
C2C12 statin = suppressors of statin myotoxicity in C2C12 myotubes, primary screen, cell-based, single point, plate reader. C2C12 myotubes + simvastatin, ATP luminescence, 48 h; scaled: DMSO 0, geranylgeraniol control 100. rescue of ATP level, % at 7.49 µM. 330,000 tested, 0.78% active;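 active = mean ATP rescue above about 67%, or every replicate alone reaching that limit, limit read from the data, passing the limit was not always enough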;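 note: myotubes were challenged with 10 µM simvastatin during compound exposure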
APOBEC3G inh = APOBEC3G DNA deaminase inhibitors, primary screen, biochemical, fluorescence, single-stranded DNA substrate, uHTS | recombinant A3G, ssDNA deamination FAM/TAMRA fluorescence | AID 493012, 2011 | inhibition, % at 20 µM | DNA dC->dU-editing enzyme APOBEC-3G (Homo sapiens), Q9HC16 | 330,000 tested, 0.28% active;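 active = inhibition of at least 40% at 20 µM, with no more than 30% in the related APOBEC3A deaminase screen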
ARFGAP1 inh = inhibitors of rat ARFGAP1 GAP activity, primary screen, biochemical, fluorescence polarization, GDP tracer | ADP-ribosylation factor GTPase-activating protein 1 (Rattus norvegicus), Q62848 | Arfgap1-stimulated ARF1 GTP hydrolysis, GDP FP detection | inhibition, % at 16.5 µM | 360,000 tested, 0.26% active;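 active = inhibition above a per-plate limit, mean inhibition of low control wells plus 3 SD, cut at about 25% in these data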
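material = rat Arfgap1 catalytic domain, aa 1-136 | also added = human ARF1(Δ1-17)-GTP substrate | compound dosing = one concentration, 16.5 µM, DMSO 1.26% | times = GTP hydrolysis reaction 2 h at 25 °C | measured by = FP, GDP Alexa 633 tracer displaced from anti-GDP antibody, 620/688 nm | evaluation = percent inhibition of Arfgap1-stimulated GTP hydrolysis | replication = single well per compound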
APOBEC3A inh = APOBEC3A ssDNA deaminase inhibitors, primary screen, selectivity assay for APOBEC3G inhibitor project, biochemical, FAM/TAMRA oligo cleavage fluorescence | DNA dC->dU-editing enzyme APOBEC-3A (Homo sapiens), P31941 | recombinant A3A, FAM/TAMRA ssDNA deamination fluorescence | inhibition, % at 20 µM | 330,000 tested, 0.41% active;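 active = at least 40% inhibition at 20 µM here, with at most 30% in a related deaminase screen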
Target sequence (P31941 whole entry, looked up): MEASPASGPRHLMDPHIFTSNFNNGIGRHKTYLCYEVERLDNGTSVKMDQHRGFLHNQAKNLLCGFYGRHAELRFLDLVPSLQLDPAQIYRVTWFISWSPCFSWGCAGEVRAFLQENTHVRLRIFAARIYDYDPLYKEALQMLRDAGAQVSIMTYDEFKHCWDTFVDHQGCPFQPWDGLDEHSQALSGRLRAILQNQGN
APOBEC3A confirm = APOBEC3A deaminase inhibitors, retest, confirmation, selectivity assay for APOBEC3G inhibitor project, biochemical, single concentration, fluorescence readout | 1,400 tested, 63% active | recombinant A3A, ssDNA deaminase UDG fluorescence assay | inhibition, % at 20 µM | shares compounds with APOBEC3A inh;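 active = inhibition reaching a set limit, 80% of the first screen's cutoff, at 20 µM in any replicate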
UDG A3A counter = E. coli UDG inhibitors, confirmation, counter-screen for APOBEC3A inhibitor project, biochemical, single concentration, fluorescence, FAM/TAMRA oligo. AID 504714, 2011. 1,000 tested, under 10 active. shares compounds with APOBEC3A inh. inhibition, % at 20 µM. UDG counterscreen, FAM/TAMRA uracil oligo fluorescence; call rule not given here
A3G conf = APOBEC3G deaminase inhibitor retest, confirmation, biochemical, fluorescence, single-stranded DNA substrate, single concentration | shares compounds with APOBEC3G inh | recombinant A3G ssDNA deaminase, UDG/FAM-TAMRA fluorescence | inhibition, % at 20 µM | 890 tested, 72% active;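 active = inhibition reaching a set limit in any replicate at 20 µM, the limit being 80% of the first screen's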
UDG ctr A3G = E. coli UDG inhibitors, confirmation, counter-screen for APOBEC3G inhibitor project, biochemical, single concentration, fluorescence, FAM/TAMRA oligo; shares compounds with APOBEC3G inh; UDG counterscreen; inhibition, % at 20 µM; 710 tested, under 10 active;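 active = compounds giving 40% or more inhibition at 20 µM in any one of the three replicates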;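 note: inhibitors lower the FAM signal released by uracil excision and alkaline cleavage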
ASAP1 GAP conf = ASAP1 GAP activity inhibitors, confirmation, biochemical, fluorescence polarization, human, triplicate | ASAP1-stimulated Arf1 GTPase, GDP fluorescence polarization | 620 tested, 37% active | inhibition, % at 16.5 µM | AID 624431, 2012 | shares compounds with ASAP1 inh;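 active = mean inhibition over triplicates exceeds the hit threshold derived for the earlier primary screening run, cut at about 25% in these data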
Numbers stand for hits; – = inactive; · = no result shown.

SMILES	SUMO Mot1 rescue	ASAP1 inh	C2C12 statin	APOBEC3G inh	ARFGAP1 inh	APOBEC3A inh	APOBEC3A confirm	A3G conf	others
O=C(C[C@H]1CC[C@H]2[C@@H](COC[C@H](O)CN2Cc2cc(F)ccc2F)O1)N1CCc2ccccc2C1	·	·	–	·	·	·	·	·
COc1cc(NC(=S)N2CCN(C(=O)c3ccco3)CC2)c(OC)cc1Cl	·	–	·	–	–	–	·	·
CCc1ccc(NC(=O)c2ccc(-n3cncn3)c([N+](=O)[O-])c2)cc1	–	–	–	–	–	41.1	–	·
C=CCNC(=O)c1ccc(C2SCC(=O)N2Cc2ccccc2)cc1 (centres undefined)	–	–	–	–	–	–	·	·
CCCN1C[C@H](C)[C@@H](OC)CN(C)C(=O)c2ccc(NC(=O)c3cccc(F)c3)cc2OC[C@H]1C	·	·	–	·	·	·	·	·
CC1CCN(C(=S)c2ccccc2O)CC1	–	–	·	49	–	–	·	42	UDG ctr A3G=–
COc1ccc(CCNC(=O)c2cccs2)cc1	–	–	–	–	–	–	·	·
CCC(=O)N(C)C[C@H]1Oc2cc(C#CCN(C)C)ccc2S(=O)(=O)N([C@H](C)CO)C[C@@H]1C	·	·	–	·	·	·	·	·
CC[N+]1(CC)CC2CCC(C)(C1)C2(C)C (centres undefined)	–	–	–	–	–	58.5	79.2	·	UDG A3A counter=–
CCc1ccccc1NC(=O)N[C@@H](C)C(=O)O	–	–	–	–	–	–	·	·
O=C(NCc1ccccc1CN1CCCCC1)c1ccccc1N1CCCC1=O	–	–	–	–	–	57	61	·	UDG A3A counter=–
O=C(COC(=O)c1cc2c(s1)CCCC2)Nc1ccc(Cl)cn1	–	–	–	–	–	–	·	·
C=CCNC(=O)c1ccccc1NC(=O)C1CCN(S(=O)(=O)c2ccc(SC)cc2)CC1	–	–	–	–	–	43.6	59.7	·	UDG A3A counter=–
Cc1nc2ccc(C(=O)O)cc2c2c1CC(C)S2 (centres undefined)	–	–	–	–	–	43	46	·	UDG A3A counter=–
Nn1c(SCC(=O)Nc2ccc3c(c2)OCCO3)nnc(CCC(=O)O)c1=O	–	–	–	–	–	74	60	·	UDG A3A counter=–
COc1ccc(Cn2nnnc2C(c2cc3cc(C)ccc3[nH]c2=O)N2CCOCC2)cc1 (centres undefined)	–	–	–	–	–	–	·	·
Cc1ccc(S(=O)(=O)N2C[C@H](O)COC[C@H]3O[C@H](CC(=O)NCc4ccc5c(c4)OCO5)CC[C@@H]32)cc1	·	·	–	·	·	·	·	·
O=C(Nc1nnc(COc2ccc(Cl)cc2)s1)c1ccco1	–	–	·	71	–	–	·	43	UDG ctr A3G=–
Cc1cc(=O)oc2cc(NC(=O)C3CCCC3)ccc12	–	–	–	57	–	–	·	–	UDG ctr A3G=–
CCOC(=O)CN1C(=O)S/C(=C\c2ccc(-c3ccc(C(=O)O)c(Cl)c3)o2)C1=O	–	–	–	–	–	58	40	·	UDG A3A counter=–
NCC[C@@H]1CC[C@H](NC(=O)c2ccccc2F)[C@H](CO)O1	·	·	–	·	·	·	·	·
CCCOC(=O)c1c(NC(=O)C2CCCO2)sc(C(=O)OC)c1C (centres undefined)	·	–	·	41	–	–	·	48	UDG ctr A3G=–
N#CC1=C2SCN(c3ccccc3)CN2C(=O)CC1c1c(Cl)cccc1Cl (centres undefined)	–	–	–	58.8	–	–	·	65.4	UDG ctr A3G=–
C[C@H]1CN([C@@H](C)CO)C(=O)Cc2cc(NC(=O)NC3CCCCC3)ccc2O[C@@H]1CN(C)S(C)(=O)=O	·	·	–	·	·	·	·	·
C[C@@H]1CN([C@@H](C)CO)C(=O)CCCn2cc(nn2)CO[C@@H]1CN(C)C(=O)Nc1cccc(F)c1	·	·	–	·	·	·	·	·
SMILES	SUMO Mot1 rescue	ASAP1 inh	C2C12 statin	APOBEC3G inh	ARFGAP1 inh	APOBEC3A inh	APOBEC3A confirm	A3G conf	others
O=C(N/N=C/c1ccc(-c2ccccc2C(=O)O)o1)c1cccs1	–	–	·	–	–	45.9	37.8	·	UDG A3A counter=–
c1ccc(SSc2ccccn2)nc1	–	·	–	64	·	–	·	88	UDG ctr A3G=–
O=c1cc(-c2ccccc2)oc2c1ccc1ccccc12	·	–	·	·	–	·	·	·
COc1ccc(C(=O)Nc2ccc3c(c2)C(=O)c2ccccc2C3=O)cc1OC	–	27.1	·	–	–	65.6	–	·	ASAP1 GAP conf=40.0
COc1cc(CN(C)CCc2ccccc2)ccc1OCc1ccccc1	–	–	–	–	–	–	·	·
NC(=O)c1c(NC(=O)CCCn2cnc([N+](=O)[O-])n2)sc2c1CCCC2	–	–	–	59	–	–	·	41	UDG ctr A3G=–
O=C(O)c1ccccc1C(=O)Nc1n[nH]c(=S)s1	–	–	–	64.2	–	–	·	44.3	UDG ctr A3G=–

Source: PubChem BioAssay (several laboratories)
